Activity calls are given as the source filed them. The calls are words filed in the database; no cut-off is given here.
Tests used:
[1] = Enzymatic stability assessed as alpha-chymotrypsin (unknown origin)-mediated compound hydrolysis at pH 7.8 at 0.1 mg/ml incubated for 24 hrs by HPLC-MS analysis; assay type: ADME; conditions: human, buffer, pH 7.8, 24 h
Procedure, shortened: (§1)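 Compound (0.1 mg/mL) was incubated with 0.1 mg/mL α-chymotrypsin or pronase in 100 mM ammonium bicarbonate, pH 7.8, at 37 °C for 24 h. Mixtures were concentrated by speed vacuum to remove water and buffer salt. Residual compound was then analysed by HPLC-MS.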

[2] = target: T1, E3 ubiquitin-protein ligase Mdm2 (Homo sapiens, UniProt Q00987); assay: Binding affinity to human MDM2 expressed in Escherichia coli expression system by using (FITC)-labeled p53 peptide based fluorescence polarization competitive assay
Target sequence in this assay (Q00987 whole entry): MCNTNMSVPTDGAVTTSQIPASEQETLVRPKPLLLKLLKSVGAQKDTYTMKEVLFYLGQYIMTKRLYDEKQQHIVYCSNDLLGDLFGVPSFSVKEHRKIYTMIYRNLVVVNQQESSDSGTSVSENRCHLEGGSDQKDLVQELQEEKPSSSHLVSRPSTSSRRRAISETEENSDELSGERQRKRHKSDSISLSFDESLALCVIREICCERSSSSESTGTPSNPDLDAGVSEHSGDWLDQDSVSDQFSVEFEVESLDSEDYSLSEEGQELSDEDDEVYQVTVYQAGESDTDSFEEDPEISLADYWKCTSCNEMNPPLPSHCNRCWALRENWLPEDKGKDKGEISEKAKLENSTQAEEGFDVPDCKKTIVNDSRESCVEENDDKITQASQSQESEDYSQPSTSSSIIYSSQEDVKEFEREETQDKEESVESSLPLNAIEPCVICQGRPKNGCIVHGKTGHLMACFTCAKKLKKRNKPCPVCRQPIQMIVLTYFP

[3] = target: Cellular tumor antigen p53 (Homo sapiens) (UniProt P04637); assay: Activation of p53 in human U2OS cells cotransfected with BP100-luc and CMV-lacZ gene assessed as luciferase gene expression at 30 uM incubated for 18 hrs by p53-dependent luciferase transcriptional activation assay; assay type: cell-based
Procedure, shortened: (§2)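 U2OS cells stably carrying the p53-responsive BP100-luc reporter and a CMV-lacZ control were seeded at 100,000 per well 24 h before dosing at 30 μM. Lysates were assayed for luciferase and β-gal activity. […] Each value is the average of at least three measurements, with standard deviation.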

[4] = target: T2, Tumour suppressor p53/oncoprotein Mdm2 (Homo sapiens) (UniProt P04637+Q00987); assay: Inhibition of MDM2/p53 interaction in human U2OS cells assessed as increase in MDM2 level at 30 uM incubated for 16 hrs by Western blot analysis; assay type: cell-based
Procedure, shortened: (§3)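 Exponentially growing U2OS cells were treated at 30 μM for 16 h, then lysed in RIPA with 1 mM PMSF and protease inhibitors. Lysates were resolved by SDS-PAGE and blotted. Blots were blocked in PBS with 5% milk and 0.1% Tween 20.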

[5] = target: T2, Tumour suppressor p53/oncoprotein Mdm2 (Homo sapiens); assay: Inhibition of MDM2/p53 interaction in human U2OS cells assessed as increase in p53 level at 30 uM incubated for 16 hrs by Western blot analysis; assay type: cell-based; procedure, shortened: as §3
[6] = target: T2, Tumour suppressor p53/oncoprotein Mdm2 (Homo sapiens); assay: Inhibition of MDM2/p53 interaction in human U2OS cells assessed as increase in p21 level at 30 uM incubated for 16 hrs by Western blot analysis; assay type: cell-based; procedure, shortened: as §3
[7] = target: T3, Protein Mdm4 (Homo sapiens, UniProt O15151); assay: Binding affinity to MDMX (unknown origin) by using (FITC)-labeled p53 peptide based fluorescence polarization competitive assay
T3 sequence (O15151 whole entry): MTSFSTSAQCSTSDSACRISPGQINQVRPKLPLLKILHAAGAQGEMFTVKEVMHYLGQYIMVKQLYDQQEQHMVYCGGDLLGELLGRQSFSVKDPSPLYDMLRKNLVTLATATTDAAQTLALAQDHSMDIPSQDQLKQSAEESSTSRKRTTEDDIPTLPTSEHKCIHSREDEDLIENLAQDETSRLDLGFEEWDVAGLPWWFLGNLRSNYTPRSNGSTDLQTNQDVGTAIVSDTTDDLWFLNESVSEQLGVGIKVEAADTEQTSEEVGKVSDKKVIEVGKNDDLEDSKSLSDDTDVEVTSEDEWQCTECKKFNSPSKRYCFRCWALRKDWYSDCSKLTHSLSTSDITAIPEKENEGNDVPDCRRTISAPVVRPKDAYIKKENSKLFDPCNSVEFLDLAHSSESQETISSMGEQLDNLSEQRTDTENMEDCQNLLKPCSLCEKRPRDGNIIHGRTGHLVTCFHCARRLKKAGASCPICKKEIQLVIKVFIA

[8] = Enzymatic stability assessed as pronase (unknown origin)-mediated compound hydrolysis at pH 7.8 at 0.1 mg/ml incubated for 24 hrs by HPLC-MS analysis; assay type: ADME; conditions: buffer, pH 7.8, 24 h; procedure, shortened: as §1
[9] = target: T1, E3 ubiquitin-protein ligase Mdm2; assay: Binding affinity to human MDM2 (17-125 residues) by NMR spectroscopic analysis
Procedure, shortened: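 Uniformly 15N/13C-labelled human MDM2 residues 17–125 was analysed free and with ligand. Sensitivity-enhanced 1H–15N HSQC and 3D HNCA spectra were recorded for resonance assignment. Buffer was 50 mM sodium phosphate, 100 NaCl, 1 mM EDTA, 0.02% sodium azide and 2 mM DTT, pH 6.8, with 10% D2O.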
Target sequence in this assay (Q00987 whole entry, looked up): as the sequence (Q00987 whole entry) above

[10] = target: T1, E3 ubiquitin-protein ligase Mdm2; assay: Potency index, ratio of p53 binding affinity to compound binding affinity to human MDM2 (17-125 residues) by NMR spectroscopic analysis
Target sequence in this assay (Q00987 whole entry, looked up): as the sequence (Q00987 whole entry) above

[11] = target: Cellular tumor antigen p53 (Homo sapiens) (UniProt P04637); assay: Activation of p53 in human U2OS cells cotransfected with BP100-luc and CMV-lacZ gene assessed as lacZ gene expression at 30 uM incubated for 18 hrs by p53-dependent luciferase transcriptional activation assay; assay type: cell-based; procedure, shortened: as §2
[12] = tested on: HCT-116; assay: Antiproliferative activity against human HCT116 cells expressing wild-type p53 assessed as reduction in cell viability at 200 uM incubated for 48 hrs by MTT assay
[13] = tested on: HCT-116; assay: Antiproliferative activity against human HCT116 cells harboring p53 deletion mutant assessed as reduction in cell viability at 200 uM incubated for 48 hrs by MTT assay
[14] = target: T1, E3 ubiquitin-protein ligase Mdm2; assay: Potency index, ratio of p53 IC50 to test compound IC50 for binding affinity to human MDM2 expressed in Escherichia coli expression system by using (FITC)-labeled p53 peptide based fluorescence polarization competitive assay
Target sequence in this assay (Q00987 whole entry, looked up): as the sequence (Q00987 whole entry) above

Chain of Cellular tumor antigen p53 (Homo sapiens) (P04637 whole entry, looked up): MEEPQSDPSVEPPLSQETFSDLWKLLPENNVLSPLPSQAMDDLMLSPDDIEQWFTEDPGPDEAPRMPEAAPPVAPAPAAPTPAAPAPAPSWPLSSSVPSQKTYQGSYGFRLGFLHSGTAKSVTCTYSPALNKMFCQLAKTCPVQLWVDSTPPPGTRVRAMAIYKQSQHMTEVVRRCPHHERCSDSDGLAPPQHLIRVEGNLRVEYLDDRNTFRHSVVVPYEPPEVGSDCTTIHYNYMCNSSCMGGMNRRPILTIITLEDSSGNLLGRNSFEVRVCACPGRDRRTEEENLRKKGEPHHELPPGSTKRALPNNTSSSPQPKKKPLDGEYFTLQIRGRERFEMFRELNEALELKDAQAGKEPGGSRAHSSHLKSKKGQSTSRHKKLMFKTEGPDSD
T2 sequence (P04637 whole entry, looked up): as above
T2 sequence (Q00987 whole entry, looked up): as the sequence (Q00987 whole entry) above

Row | Stability [1] | IC50 ([2]; read-out: IC50) | Activity [3] | inhibition [4] | inhibition [5] | inhibition [6] | IC50 [7] | Stability [8] | Kd [2] | Activity [9] | Ratio [10] | Activity [11] | Kd [7] | Ratio IC50 [14] | SMILES | inhibition [12] | Activity [13] | IC50 [2]
1 | Stable | 891 nM | Active |  |  |  | 3600 nM | Stable | 26 nM | Active | 10 | inactive | 221 nM |  | CC(=O)N[C@@H](CC(C)C)CN(CC(=O)N[C@@H](Cc1ccccc1)CN(CC(=O)N[C@@H](CCC(=O)O)CN(CC(=O)N[C@@H](Cc1c[nH]c2ccccc12)CN(CC(=O)N[C@@H](CCCCN)CN(CC(=O)N[C@@H](CC1CCC1)CN(CC(=O)N[C@@H](C)CN(CC(N)=O)S(C)(=O)=O)S(=O)(=O)CC(C)C)S(C)(=O)=O)S(C)(=O)=O)S(C)(=O)=O)S(C)(=O)=O)S(=O)(=O)c1ccc(Cl)cc1 | Active | Active | 
2 | Stable | 2800 nM | Active |  |  |  | 6000 nM | Stable | 57 nM |  |  | inactive | 370 nM | 1.5 | CC(=O)N[C@@H](CC(C)C)CN(CC(=O)N[C@@H](Cc1ccccc1)CN(CC(=O)N[C@@H](CCC(=O)O)CN(CC(=O)N[C@@H](Cc1c[nH]c2ccccc12)CN(CC(=O)N[C@@H](CCCCN)CN(CC(=O)N[C@@H](CC(C)C)CN(CC(=O)N[C@@H](C)CN(CC(N)=O)S(C)(=O)=O)S(=O)(=O)CC(C)C)S(C)(=O)=O)S(C)(=O)=O)S(C)(=O)=O)S(C)(=O)=O)S(=O)(=O)c1ccc(Cl)cc1 |  |  | 
3 | Stable |  |  |  |  |  |  | Stable |  |  |  |  |  |  | CC(=O)N[C@@H](CC(C)C)CN(CC(=O)N[C@@H](Cc1ccccc1)CN(CC(=O)N[C@@H](CCC(=O)O)CN(CC(=O)N[C@@H](Cc1c[nH]c2ccccc12)CN(CC(=O)N[C@@H](CCCCN)CN(CC(=O)N[C@@H](CC1CCCCC1)CN(CC(=O)N[C@@H](C)CN(CC(N)=O)S(C)(=O)=O)S(=O)(=O)CC(C)C)S(C)(=O)=O)S(C)(=O)=O)S(C)(=O)=O)S(C)(=O)=O)S(=O)(=O)c1ccc(Cl)cc1 |  |  | 

More lines, now with the values behind:

Row | SMILES | Stability [1] | IC50 ([2]; read-out: IC50) | Activity [3] | inhibition [4] | inhibition [5] | inhibition [6] | IC50 [7] | Stability [8] | Kd [2] | Activity [9] | Ratio [10] | Activity [11] | Kd [7] | Ratio IC50 [14] | inhibition [12] | Activity [13] | IC50 [2]
4 | CC(=O)N[C@@H](CC(C)C)CN(CC(=O)N[C@@H](Cc1ccccc1)CN(CC(=O)N[C@@H](CCC(=O)O)CN1CC(=O)N[C@@H](Cc2c[nH]c3ccccc23)CN(S(C)(=O)=O)CC(=O)N[C@@H](CCCCN)CN(CC(=O)N[C@@H](CC(C)C)CN(CC(=O)N[C@@H](C)CN(CC(N)=O)S(C)(=O)=O)S(=O)(=O)CC(C)C)S(=O)(=O)CC/C=C/CCCCS1(=O)=O)S(C)(=O)=O)S(=O)(=O)c1ccc(Cl)cc1 | Stable | 3600 nM | 25% | Active | Active | Active | 6600 nM | Stable |  |  |  |  |  |  |  |  | 
5 | CC(=O)N[C@@H](CC(C)C)CN(CC(=O)N[C@@H](Cc1ccccc1)CN(CC(=O)N[C@@H](CCC(=O)O)CN(CC(=O)N[C@@H](C)CN(CC(=O)N[C@@H](CCCCN)CN(CC(=O)N[C@@H](CC(C)C)CN(CC(=O)N[C@@H](C)CN(CC(N)=O)S(C)(=O)=O)S(=O)(=O)CC(C)C)S(C)(=O)=O)S(C)(=O)=O)S(C)(=O)=O)S(C)(=O)=O)S(=O)(=O)c1ccc(Cl)cc1 |  |  |  |  |  |  |  |  |  |  |  |  |  |  |  |  | Not Active
6 | CC(=O)N[C@@H](CC(C)C)CN(CC(=O)N[C@@H](Cc1ccccc1)CN(CC(=O)N[C@@H](CCC(=O)O)CN1CC(=O)N[C@@H](Cc2c[nH]c3ccccc23)CN(S(C)(=O)=O)CC(=O)N[C@@H](CCCCN)CN(CC(=O)N[C@@H](CC(C)C)CN(CC(=O)N[C@@H](C)CN(CC(N)=O)S(C)(=O)=O)S(=O)(=O)CC(C)C)S(=O)(=O)CCCC/C=C/CCCCS1(=O)=O)S(C)(=O)=O)S(=O)(=O)c1ccc(Cl)cc1 | Stable | 1900 nM | 70% | Active | Active | Active | 3900 nM | Stable |  |  |  |  |  |  | Active | Active | 

— ChEMBL document CHEMBL4321882, “α-Helix-Mimicking Sulfono-γ-AApeptide Inhibitors for p53-MDM2/MDMX Protein-Protein Interactions” (J Med Chem, 2020)
